An excerpt weighted towards active compounds, which were near 2.9% of everything screened.
NRP1-CendR mod: NRP-1/CendR interaction modulation; FAM-RPARPAR peptide binding to NRP-1, fluorescence polarization; inhibition, % at 25 µM; hit rate 0.85% among 360,000; AID 602438;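 active = inhibition or corrected inhibition above about 18%, plus a signal ratio from 0.5 to 1.5, limit read from the data, passing the limit was not always enough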
Target sequence (O14786 whole entry, looked up): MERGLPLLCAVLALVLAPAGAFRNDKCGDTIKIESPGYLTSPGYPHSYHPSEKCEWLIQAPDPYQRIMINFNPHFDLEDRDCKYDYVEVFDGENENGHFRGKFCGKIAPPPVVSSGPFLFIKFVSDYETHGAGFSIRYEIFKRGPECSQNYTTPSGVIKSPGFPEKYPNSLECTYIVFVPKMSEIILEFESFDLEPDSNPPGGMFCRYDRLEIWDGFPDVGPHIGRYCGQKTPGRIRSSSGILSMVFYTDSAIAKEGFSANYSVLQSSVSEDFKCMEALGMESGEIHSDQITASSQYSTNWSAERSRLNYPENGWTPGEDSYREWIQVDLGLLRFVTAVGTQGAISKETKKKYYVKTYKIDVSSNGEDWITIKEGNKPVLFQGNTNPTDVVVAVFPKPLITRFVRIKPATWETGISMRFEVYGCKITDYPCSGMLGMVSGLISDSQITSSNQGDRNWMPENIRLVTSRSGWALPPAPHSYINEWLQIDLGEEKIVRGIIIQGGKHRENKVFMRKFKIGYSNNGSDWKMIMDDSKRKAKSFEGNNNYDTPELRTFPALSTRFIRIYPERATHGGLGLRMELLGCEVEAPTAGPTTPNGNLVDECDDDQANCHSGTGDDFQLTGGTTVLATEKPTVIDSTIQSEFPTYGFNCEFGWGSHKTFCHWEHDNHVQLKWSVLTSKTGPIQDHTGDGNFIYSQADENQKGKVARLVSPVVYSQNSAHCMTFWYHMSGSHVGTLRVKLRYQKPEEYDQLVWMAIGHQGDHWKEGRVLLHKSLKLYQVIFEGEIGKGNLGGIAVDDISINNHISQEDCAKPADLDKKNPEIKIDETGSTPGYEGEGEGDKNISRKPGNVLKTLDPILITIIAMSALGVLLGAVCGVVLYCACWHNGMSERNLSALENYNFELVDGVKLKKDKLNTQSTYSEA
CaV13 ICDI inh: Disruptors of the CACNA1D IQ motif to Ca2+-dependent inactivation inhibitor domain association, primary screening, Förster resonance energy transfer in intact living …; HEK cells, CFP/YFP FRET ICDI-IQ, plate reader, 10 min; percent FRET-ratio fall versus neutral wells; hit rate 0.098% among 340,000; inhibition, % at 12.3 µM;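 active = mean replicate inhibition of at least 30% and at least 1% of replicates passing that level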;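 note: 0% = median of the neutral control wells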
Arr AP2 block: blocks beta-arrestin peptide binding to AP2 adaptin; AID 504490; FITC-arrestin peptide / GST-AP2 beads, flow cytometry; AP2 beta2 appendage carries R879A mutation; inhibition, % at 10 µM; hit rate 0.31% among 340,000;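 active = inhibition above a set limit, near 3 SD of compounds lacking own fluorescence, cut at about 54% in these data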;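 note: plate controls were DMSO wells for no effect and 5 µM unlabelled arrestin peptide for full effect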
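Assay system: GST-AP2 R879A bound to glutathione beads, E. coli-expressed; Medium: PBS with 0.05% Tween 20 and 0.1% BSA; Also added: fluorescein-tagged arrestin peptide at 50 nM final; Timing: 12 min plus 1 h, RT; Measured by: flow cytometry, FL1 (488/535 nm); Evaluation: percent drop in bead-associated FITC signal.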
ADAM17 inh: inhibitors of human ADAM17 | P78536 | AID 720648 | inhibition, % at 6.95 µM | hit rate 0.83% among 370,000 | recombinant ADAM17, EDANS/DABCYL FRET peptide cleavage;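 active = inhibition above the mean of compounds lying between control limits plus 3 SD, set per campaign, cut at about 8.5% in these data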;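 note: 0% = DMSO-only wells as the low control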
ADAM10 inh: inhibits human ADAM10; recombinant ADAM10, EDANS/DABCYL FRET peptide cleavage, 3 h; inhibition, % at 7 µM; hit rate 0.62% among 370,000; AID 720582;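 active = inhibition above a per-campaign cutoff equal to the mean of compounds falling between control-based bounds plus 3 SD, cut at about 20% in these data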;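 note: 0% = DMSO wells while the 100% control is not disclosed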
FAS-TE inh: blocks the thioesterase domain of human fatty acid synthase. hit rate 0.67% among 360,000. P49327. AID 602261. recombinant FAS-TE, OMFH fluorogenic substrate, fluorescence endpoint. inhibition, % at 15 µM;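 active = compounds whose normalised, plate-corrected inhibition of enzyme fluorescence in the single-dose primary screen is 50% or more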;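 note: 0% = DMSO with enzyme and 100% = substrate without enzyme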
FAS-TE conf: FAS thioesterase (human) inhibition, confirmation | AID 624325 | inhibition, % at 15 µM | recombinant FAS-TE, OMFH fluorogenic substrate, fluorescence | shares compounds with FAS-TE inh | hit rate 45% among 2,300;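 active = compounds inhibiting the enzyme by at least 50% at 15 µM in any one of the replicates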;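 note: 0% = enzyme with DMSO only and 100% = wells lacking enzyme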
* hit, by the source's call.

COc1cccc(OCC(=O)NNC(=O)C(=O)Nc2ccc(OC)cc2OC)c1 was read as NRP1-CendR mod 11.7, Arr AP2 block 3.5, ADAM17 inh 4.5, ADAM10 inh 10.1 and FAS-TE inh -2.4.
For COc1ccc(-c2ccc(OC)c([C@H]3[C@H]4C=CC[C@@H](C)[C@@H]4C(=O)N3Cc3ccccc3)c2)cc1OC the results were NRP1-CendR mod 0.5, CaV13 ICDI inh -10.5, Arr AP2 block 27.2, ADAM17 inh 1.6, ADAM10 inh 3.7 and FAS-TE inh 35.5.
`NCCC(=O)NCCc1cnc[nH]1` gave NRP1-CendR mod -1.1, CaV13 ICDI inh -6.2, Arr AP2 block 4.7, ADAM17 inh -5.1, ADAM10 inh -13.9 and FAS-TE inh -0.6.
COC(=O)Cc1c(C)c2ccc(O)c(CNCc3ccc(OC)c(OC)c3)c2oc1=O was read as NRP1-CendR mod 20.1, CaV13 ICDI inh -0.3, Arr AP2 block 6.9, ADAM17 inh inactive, ADAM10 inh inactive and FAS-TE inh -3.2.
For CN(C)/C(=N\S(=O)(=O)c1ccc(F)cc1)c1ccccc1 the results were NRP1-CendR mod 3.5, CaV13 ICDI inh -5.2, Arr AP2 block 41.7, ADAM17 inh -3.6, ADAM10 inh -8.8 and FAS-TE inh -7.2.
Cc1ccc2cc3cc(C(=O)N4CCCCC4C)oc3nc2c1 (centres undefined) was read as NRP1-CendR mod -1.2, CaV13 ICDI inh -4.2, Arr AP2 block -0.7, ADAM17 inh -13.8, ADAM10 inh -32.9, FAS-TE inh 83.5* and FAS-TE conf 61.2*.
For CC(=O)Nc1cncc(-c2ccccc2C(C)=O)n1 the results were NRP1-CendR mod 8.1, CaV13 ICDI inh -4.9, ADAM17 inh -6.2, ADAM10 inh -13.2 and FAS-TE inh -7.8.
For C/C(=N\NC(=O)c1nnn(-c2nonc2N)c1-c1ccc(Cl)c(Cl)c1)c1ccncc1 the results were NRP1-CendR mod 9.7, CaV13 ICDI inh -15.7, Arr AP2 block 27.8, ADAM17 inh -2.7, ADAM10 inh 2.2, FAS-TE inh 54.9* and FAS-TE conf 56.5*.
`Cc1ccc(S(=O)(=O)N2CCN(C(=O)COC(=O)c3cc([N+](=O)[O-])ccc3NCCO)CC2)c(C)c1` gave NRP1-CendR mod 9.5, CaV13 ICDI inh -6.0, Arr AP2 block 6.3, ADAM17 inh -1.9, ADAM10 inh -4.9, FAS-TE inh 71.0* and FAS-TE conf 73.7*.
`CCc1nc2c(OCc3ccc(Cl)cc3Cl)cccn2c1N(C=O)Cc1ccc(OC)cc1` gave NRP1-CendR mod -13.6, CaV13 ICDI inh -4.2, ADAM17 inh 0.6, ADAM10 inh -11.0, FAS-TE inh 77.7* and FAS-TE conf 61.7*.
Cc1ccc(C)c(N2CCN(C(=O)c3ccc(Cn4c(=O)[nH]c5ccccc5c4=O)cc3)CC2)c1 was read as NRP1-CendR mod 2.3, CaV13 ICDI inh -4.2, Arr AP2 block 4.4, ADAM17 inh 3.4, ADAM10 inh 6.0 and FAS-TE inh 12.8.
COc1ccc(C(=O)Nc2cc(C)on2)cc1 was read as NRP1-CendR mod 1.5, CaV13 ICDI inh -5.5, Arr AP2 block 9.5, ADAM17 inh -2.2, ADAM10 inh -7.1 and FAS-TE inh -9.7.
COc1cccc(Nc2nc(-c3cccs3)nc3ccccc23)c1 was read as NRP1-CendR mod 5.2, CaV13 ICDI inh -4.9, Arr AP2 block 5.2, ADAM17 inh -12.3, ADAM10 inh -44.3, FAS-TE inh 51.0* and FAS-TE conf 33.6.
Screening CC(C)C[C@@]12C(=O)N(c3ccc(Br)cc3)C(=O)N1[C@H](c1ccc(Br)cc1)[C@@H]1C(=O)N(C(C)(C)C)C(=O)[C@@H]12 returned NRP1-CendR mod -0.2, CaV13 ICDI inh -12.0, Arr AP2 block 6.3, ADAM17 inh -1.7, ADAM10 inh 4.3, FAS-TE inh 75.3* and FAS-TE conf 38.9*.
CC1(C(=O)Nc2ccc(Cl)c(Cl)c2)CCN1C(=O)CC1CCCC1 (centres undefined) was read as NRP1-CendR mod -8.1, CaV13 ICDI inh -3.3, ADAM17 inh -0.4, ADAM10 inh 8.8, FAS-TE inh 62.2* and FAS-TE conf 54.4*.
For O=C(COc1ccc([N+](=O)[O-])cc1)N1CCc2ccccc2C1 the results were NRP1-CendR mod 7.1, CaV13 ICDI inh -57.3, Arr AP2 block 9.9, ADAM17 inh -2.8, ADAM10 inh 9.6, FAS-TE inh 70.2* and FAS-TE conf 82.9*.
Screening COc1ccc(/C=N\NC(=O)CNC(=O)C(c2ccccc2)c2ccccc2)cc1[N+](=O)[O-] returned NRP1-CendR mod -8.8, CaV13 ICDI inh -6.5, Arr AP2 block -3.0, ADAM17 inh 2.1, ADAM10 inh 13.2, FAS-TE inh 54.3* and FAS-TE conf 41.6*.
Screening COC(=O)c1cc(C(=O)NCc2ccc3c(c2)OCO3)cc([N+](=O)[O-])c1 returned NRP1-CendR mod 1.0, CaV13 ICDI inh -20.2, Arr AP2 block 4.6, ADAM17 inh -5.9, ADAM10 inh -2.6, FAS-TE inh 58.7* and FAS-TE conf 70.6*.
`Oc1cc(Nc2ccccc2)cc2cccnc12` gave NRP1-CendR mod -4.5, CaV13 ICDI inh -4.6, Arr AP2 block -5.6, ADAM17 inh 0.0, ADAM10 inh 1.2 and FAS-TE inh 1.2.
`CC(C)Oc1cccc(-c2n[nH]c(=S)n2N=Cc2ccc(O)cc2O)c1` gave ADAM17 inh -1.1 and ADAM10 inh -5.9.
O=S(=O)(/N=C(/Nc1ccc(Cl)c(S(=O)(=O)N2CCOCC2)c1)c1ccc(F)cc1)c1ccccc1 was read as NRP1-CendR mod -6.2, CaV13 ICDI inh -5.2, Arr AP2 block -6.8, ADAM17 inh 3.4, ADAM10 inh 12.1 and FAS-TE inh 14.5.
For CC1CCN(C(=O)c2ccc3c(Cl)c4c(nc3c2)CCCC4)CC1 the results were NRP1-CendR mod -2.8, CaV13 ICDI inh -4.1, Arr AP2 block 18.7, ADAM17 inh -0.8, ADAM10 inh -2.0, FAS-TE inh 71.3* and FAS-TE conf 78.3*.
`COc1ccc(/C(C)=N/Nc2cccc(C(=O)O)c2)cc1OC` gave NRP1-CendR mod -10.3, CaV13 ICDI inh -19.2, Arr AP2 block 13.9, ADAM17 inh -5.6, ADAM10 inh -6.0 and FAS-TE inh -2.5.
COc1ccc([N+](=O)[O-])cc1NC(=O)C(C)OC(=O)CC1CCCC1 (centres undefined) was read as NRP1-CendR mod -3.2, CaV13 ICDI inh -6.3, Arr AP2 block -7.9, ADAM17 inh -2.1, ADAM10 inh -18.3, FAS-TE inh 79.0* and FAS-TE conf 60.6*.

Compound activity from PubChem BioAssay.
